Active and inactive are the calls of the source. The rule behind the calls is not given here.

Experimental findings from ChEMBL document CHEMBL2029233, “Des-acyl ghrelin fragments and analogues promote survival of pancreatic β-cells and human pancreatic islets and prevent diabetes in streptozotocin-treated rats” (2012) are described below.

In test [1] the test system is HIT-T15. As to the kind of experiment: Cytoprotective activity in hamster HIT-T15 cells assessed as inhibition of IFN-gamma/TNFalpha/IL1beta-induced cell death at 10 to 100 nM after 24 hrs by MTT assay relative to control. It is filed as functional, cell-based. Conditions: Mesocricetus auratus. Summed up:
(§1)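 HIT-T15 cells (5×10^3/well) serum-starved 24 h, then 24 h serum-free with IFN-γ 100 ng/mL, TNF-α 200 ng/mL, IL-1β 10 ng/mL plus peptide (1–100 nM). MTT 1 mg/mL ~1 h, formazan dissolved in DMSO, A570. Reported as percent of cytokine control. Mean ± SE of ≥3 experiments in quadruplicate.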
On the technique in general: Formazan colour is commonly taken as a measure of viable cells.

Test [2] deals with HIT-T15. Put plainly: Antiapoptotic activity in hamster HIT-T15 cells assessed as reduction in IFN-gamma/TNFalpha/IL1beta-induced apoptosis at 100 nM after 24 hrs by Hoechst staining relative to control. It is filed as functional, cell-based. The conditions noted are these: Mesocricetus auratus. Summed up: (§2)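 HIT-T15 cells serum-starved 24 h, then 24 h in serum-free medium with IFN-γ 100 ng/mL, TNF-α 200 ng/mL, IL-1β 10 ng/mL plus peptide. Cells pooled with floating cells, formaldehyde-fixed, ethanol-stored, stained with 10 μg/mL Hoechst 33258. Condensed/fragmented nuclei counted, 500 nuclei in duplicate, n = 3. Reported as percent apoptotic cells.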

The subject of test [3] is HIT-T15. Put plainly: Antiapoptotic activity in hamster HIT-T15 cells assessed as reduction in IFN-gamma/TNFalpha/IL1beta-induced apoptosis at 1 nM after 24 hrs by Hoechst staining relative to control. Conditions: Mesocricetus auratus. It is filed as functional, cell-based. In short, it runs like this:
as §2

The test system of test [4] is HIT-T15. As to the kind of experiment: Antiapoptotic activity in hamster HIT-T15 cells assessed as reduction in IFN-gamma/TNFalpha/IL1beta-induced apoptosis at 10 nM after 24 hrs by Hoechst staining relative to control. The conditions noted are these: Mesocricetus auratus. It is filed as functional, cell-based. In short, it runs like this:
as §2

In test [5] the test system is Pancreatic islet. As to the kind of experiment: Cytoprotective activity in human pancreatic islet cells assessed as inhibition of IFN-gamma/TNFalpha/IL1beta-induced cell death at 100 nM after 24 hrs by MTT assay relative to control. It is filed as functional. In short, it runs like this:
(§3)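 Human donor islets (purity >70%, 25/well) serum-starved 24 h, then 24 h serum-free with peptide (1–100 nM), alone or with IFN-γ 100 ng/mL, TNF-α 200 ng/mL, IL-1β 10 ng/mL. MTT 1 mg/mL ~1 h, DMSO, A570. Percent of serum-free or cytokine control. ≥3 experiments in quadruplicate.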

In test [6] the test system is Pancreatic islet. As to the kind of experiment: Cytoprotective activity in human pancreatic islet cells assessed as inhibition of serum starvation-induced cell death at 100 nM after 24 hrs by MTT assay relative to control. It is filed as functional. In short, it runs like this:
as §3

Test [7] concerns HIT-T15. Put plainly: Cytoprotective activity in hamster HIT-T15 cells assessed as inhibition of IFN-gamma/TNFalpha/IL1beta-induced cell death at 1 to 100 nM after 24 hrs by MTT assay relative to control. The conditions noted are these: Mesocricetus auratus. It is filed as functional, cell-based. Summed up: as §1
Test [8] has as its system Pancreatic islet. Put plainly: Cytoprotective activity in human pancreatic islet cells assessed as inhibition of IFN-gamma/TNFalpha/IL1beta-induced cell death at 100 nM after 72 hrs by MTT assay relative to control. It is filed as functional. Summed up: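 Human donor islets (>70% purity, 25/well) held 72 h in serum-free medium with peptide, alone or with IFN-γ/TNF-α/IL-1β at 5 ng/mL each. Viability by MTT (1 mg/mL ~1 h, DMSO, 570 nm). Mean ± SE of ≥3 experiments in quadruplicate.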

As for H-EHQRV-NH2, the outcome with HIT-T15 [1] and with HIT-T15 [2] was Active. The result in the test on HIT-T15 [3] and with HIT-T15 [4] was inactive.
Regarding H-QQVRQHEPSLFSSG-OH, the result in the test on Pancreatic islet [5], with Pancreatic islet [6], in the test on HIT-T15 [2], in the test with HIT-T15 [7], in the test on HIT-T15 [3] and with Pancreatic islet [8] was inactive. Also, the result with HIT-T15 [4] was inactive.
